Legend:
[1] = Serum IDeg pharmacokinetics; format: in vivo, Japanese patients with type 1 diabetes
How it was run: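 Serum drug levels were measured by specific sandwich ELISA. Troughs were drawn before each of 6 once-daily doses given at 20.00 h. After the last dose, samples were taken every 1–2 h to 24 h, then at 30, 36, 48, 72, 96 and 120 h. Post-hoc steady-state time was the time from first dose until troughs exceeded 90% of final plateau.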

[2] = cited from earlier work
[3] = Safety: adverse events, hypoglycemic episodes, injection-site reactions; format: in vivo, Japanese patients with type 1 diabetes
How it was run: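 Randomized, double-blind, two-period crossover trial with once-daily […] dosing at 20.00 h for 6 days; periods separated by 7–21-day washout; insulin aspart boluses allowed. Safety end-points: AEs, injection-site reactions, ECG, vital signs, labs. Confirmed hypoglycemia: severe (ADA definition), plasma glucose <3.1 mmol/L, or full blood glucose <2.8 mmol/L.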

Substance: insulin degludec [IDeg]
- Time to steady state (trough concentrations exceeding 90% of final plateau) ([1]; once-daily dosing, all Japanese patients, confirmed by post-hoc analyses): 2 to 3 days
- Time for which serum IDeg was detectable after the last dose ([1]; steady state, 120 h = end of observation period, Japanese patients): at least 120 h
- AUCτ,SS, 24-h exposure ([2]; Caucasian patients, 0.4 U/kg): 82,612 pmol h/L
- Time to steady state ([2]; previously shown): 2 to 3 days
- Tolerability ([3]; 6 days of once-daily 0.4 U/kg, 22 Japanese type 1 diabetes patients): well tolerated
- Injection-site reactions ([3]; after treatment with IDeg): no injection‐site reactions were recorded
- Serious AEs ([3]; after treatment with IDeg): No serious AEs occurred
- Treatment-emergent AEs (other than hypoglycemia), number ([3]; after treatment with IDeg, all AEs mild): three
- Patients with confirmed treatment-emergent hypoglycemic episodes, number ([3]; fixed dose 0.4 U/kg): 13 patients
- Confirmed treatment-emergent hypoglycemic episodes, number ([3]; fixed dose 0.4 U/kg, confirmed = severe, or plasma glucose <3.1 mmol/L): 93

— paper PMC4773674 (Journal of Diabetes Investigation, 2015)
